# Screens (PubChem BioAssay)
# TRPC6 act = mouse TRPC6 channel activators, primary screen, cell-based, HEK293, membrane potential dye; Short transient receptor potential channel 6 (Mus musculus), Q61143; HEK293-TRPC6 membrane potential dye fluorescence; active compounds read high; B-score at 10 µM; actives 0.13% (n = 310,000);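 active = B-score of the integrated fluorescence ratio above library mean plus 3 SD, and starting fluorescence ratio within library mean plus 5 SD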;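 also: higher score means more depolarization so channel activation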
# CR mimetic SO = reduction of superoxide in aged yeast, primary screen, HTS. actives 0.18% (n = 330,000). S. cerevisiae aged cells, superoxide DHE fluorescence; active compounds read low. superoxide response (% of plate mean), % at 10 µM;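 active = superoxide response under a set limit, about three screen SD below normal, cut at about 65% in these data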;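 also: yeast aged for seven days with compound at 30 °C before DHE staining; 100% = average MFI of all compound-treated wells on the plate with controls excluded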
# TRPC4 agonist = activators of mouse TRPC4 channel, primary screen, Fluo4 calcium, HEK293 TRPC4beta/mu-opioid cells; Short transient receptor potential channel 4 (Mus musculus), Q9QUQ5; Fluo4 calcium fluorescence; active compounds read high; B-score at 10 µM; actives 0.49% (n = 310,000); AID 2237, 2010;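 active = B-score above 5 SD of library B-scores, and initial fluorescence ratio not above library mean plus 5 SD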;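 also: positive B-score marks a calcium rise read as TRPC4 activation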
#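 Assay system: HEK293 stable line with TRPC4beta plus mu-opioid receptor; schedule: 45 min room-temperature Fluo4 loading, 110 s read; technique: kinetic Fluo4 calcium fluorescence; evaluation: integrated baseline-normalised fluorescence ratio, converted to per-well B score; controls: buffer (low) and maximal DAMGO (high)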
# TRPC4 inh = inhibitors of mouse TRPC4 channel, primary screen, Fluo4 calcium, HEK293 TRPC4beta/mu-opioid cells; Short transient receptor potential channel 4 (Mus musculus), Q9QUQ5; DAMGO-evoked Fluo4 calcium flux; active compounds read low; B-score at 10 µM; actives 0.39% (n = 300,000); AID 2247, 2010;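 active = B-score over 3 SD under the library average, no early fluorescence shift, positive overall ratio signal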
#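 Assay system: Stable TRPC4beta/mu-opioid receptor HEK293 cells | Reagent: DAMGO in two steps, submaximal then maximal | Compound dosing: Single concentration per test compound | Signal: Fluo4 Ca2+ flux fluorescence | Evaluation: Per-well B score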
# TRPC6 inhibitor = mouse TRPC6 channel inhibitors, primary screen, cell-based, HEK293, membrane potential dye; Short transient receptor potential channel 6 (Mus musculus), Q61143; ACh-evoked depolarization; active compounds read low; B-score at 10 µM; actives 1.1% (n = 310,000); AID 2553, 2010;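 active = B-score under library mean minus 3 SD, initial fluorescence not abnormally high, positive integrated signal ratio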;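 also: B-score derived from integrated fluorescence ratio over the kinetic read; more negative B-score means stronger inhibition of depolarization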
# TRPC4 PAM = positive allosteric modulators of TRPC4, primary screen, cell-based, mouse TRPC4beta, HEK293 mu-opioid, Fluo-4 calcium; Short transient receptor potential channel 4 (Mus musculus), Q9QUQ5; B-score at 10 µM; DAMGO EC20, Fluo-4 Ca2+ flux; active compounds read high; actives 0.42% (n = 310,000); AID 2227, 2009;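 active = B-score of calcium response area above 5 SD of library B-scores, with initial fluorescence ratio within 5 SD of library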;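 also: B-score of integrated fluorescence ratio over time as area under calcium response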
# * hit, by the source's call; i = inactive; nt = no result given. Shown are actives, neighbours in structure and some others; about 2.3% of the full set was active somewhere.
SMILES,TRPC6 act,CR mimetic SO,TRPC4 agonist,TRPC4 inh,TRPC6 inhibitor,TRPC4 PAM
Clc1cccc2c3c([nH]c12)CCNC3,i,100,i,i,i,16*
CN(C(=O)c1cncc(Br)c1)c1c(N)n(Cc2ccccc2)c(=O)[nH]c1=O,i,82,i,i,i,i
Cc1ccc(NN=C2c3ccccc3-c3ccccc32)cc1,i,107,i,i,i,i
Cc1cc(F)c(F)cc1C(=O)N1CCCC1,i,95,i,i,i,i
CC(=O)N/N=C(/C)c1ccc(NC(=O)c2csc(C)c2C)cc1,i,97,i,i,i,i
O=C(CSc1ccc(-c2cccnc2)nn1)Nc1ccc(F)cc1F,i,91,i,i,i,i
COc1ccc(-c2nnc(-c3cc4c(ccc5ccccc54)oc3=O)o2)cc1,i,99,i,i,i,i
c1cncc(CNc2ncnc3sc4c(c23)CCCC4)c1,i,74,i,i,i,i
COc1ccc(CCNC2CCc3ccccc3C2)cc1 (centres undefined),i,107,i,i,i,i
CN1CCC(N(C)C(=O)c2ccc(Cl)c(S(=O)(=O)N(C)c3ccc(Cl)cc3)c2)CC1,nt,101,nt,nt,nt,nt
COc1ccc(CN=Cc2[nH]c3ccc(Br)c(Cl)c3c2O)cc1,16*,95,i,i,i,i
CC1CCCCN1c1ccc(N)cc1C(N)=O (centres undefined),i,99,i,i,i,i
Cc1ccc2nc3c(cc(C(=O)NC4CCCC4)c(=N)n3CCCn3ccnc3)c(=O)n2c1,i,92,i,i,-5.5*,i
CCn1nccc1C(=O)Nc1ccc(Cl)cn1,i,99,i,i,i,i
CC(=O)Nc1ccc(CN2CCCC(C(=O)c3ccc(C(F)(F)F)cc3)C2)cc1 (centres undefined),i,104,234*,i,i,i
CC(=O)N1CCN(c2nc(CC(C)C)c3c(c2C#N)CCC3)CC1,i,108,i,i,i,i
CCOC(=O)c1cc(C)[nH]c(=O)c1C#N,i,102,i,i,i,10*
COc1ccc(C(CNc2ncnc3sc(C)c(C)c23)N(C)C)cc1 (centres undefined),i,86,236*,i,i,i
COc1ccc(S(=O)(=O)CC(=O)c2cc3cccc(C)c3oc2=O)cc1,i,119,i,i,i,i
CCC(CO)Oc1cc(NC(=O)c2cccc(OC)c2)c2ncn(C(C)C)c2c1 (centres undefined),nt,111,nt,nt,nt,nt
O=C(OCC(=O)N1CCN(C(=O)c2ccco2)CC1)c1cncc(Br)c1,nt,109,nt,nt,nt,nt
Nc1ncc2c(n1)-c1ccccc1CC2,i,99,i,i,i,i
Cc1cccc(N(C(=O)c2snc(C(N)=O)c2N)C(C(=O)NCC2CCCO2)c2ccc3ncccc3c2)c1 (centres undefined),i,81,i,-6*,i,i
Cc1ccc(Cn2c(=N)c(C(=O)NCC3CCCO3)cc3c(=O)n4ccccc4nc32)cc1 (centres undefined),i,103,i,i,i,47*
CCSC1=N/C(=C\c2ccc(C(=O)O)cc2)C(=O)S1,i,99,i,i,i,i
SMILES,TRPC6 act,CR mimetic SO,TRPC4 agonist,TRPC4 inh,TRPC6 inhibitor,TRPC4 PAM
Cc1ccc(SCc2[nH]nc3c2C(C(C)C)C(C#N)=C(N)O3)cc1 (centres undefined),i,101,i,i,i,i
Cc1ccc(-c2c[n+](Cc3ccc(Cl)c(Cl)c3)c3n2CCC3)cc1,i,99,i,-8*,i,i
Cc1ccc(Cn2c(=N)c(C(=O)NCC3CCCO3)cc3c(=O)n4cccc(C)c4nc32)cc1 (centres undefined),i,120,i,i,i,i
CCOP(=O)(OCC)c1nc(-c2ccc(Cl)cc2Cl)oc1N1CCCCC1,i,96,i,i,i,19*
Cc1cccc(CN2CCCC(C(=O)N3CCc4ccccc4C3)C2)c1 (centres undefined),i,109,70*,i,i,i
Cc1ccc(C(=O)C2=C(O)C(=O)N(Cc3cccnc3)C2c2ccc(Cl)c(Cl)c2)o1 (centres undefined),i,97,i,-6*,i,i
O=C1/C(=C/c2ccccc2Cl)SC(=S)N1CCCC(=O)N(CCO)c1ccccc1,i,96,i,-6*,i,i
CCOc1ccccc1NC(=O)CN(c1ccc(OC)cc1)S(=O)(=O)c1c(C)[nH]c(=O)[nH]c1=O,i,110,i,i,i,20*
CCOc1cc(/C=C2\C(=O)ON=C2c2ccccc2)cc(Br)c1O,17*,88,i,i,i,i
CCOc1c(Cl)cc(CNCC(O)c2ccccc2)cc1OC (centres undefined),i,89,i,-6*,i,i
COCCCn1c(N)c(-c2nc3ccccc3n2C)c2nc3ccccc3nc21,i,71,74*,i,i,i
O=S(=O)(NCc1ccccc1)c1ccc(Cl)cc1,i,102,i,i,i,i
Cn1c2c(c(=O)n(C)c1=O)C(C(F)(F)F)(C(F)(F)F)N=C(CCC1CCCCC1)N2,i,95,i,i,i,11*
CCCN(CCC)CCCNC(=O)CCNS(=O)(=O)c1ccc(Br)cc1,i,95,76*,i,i,i
CN(C)C(CNC(=O)CCc1nc2ccccc2s1)c1ccccc1 (centres undefined),i,111,i,-7*,i,i
Cc1nc(N=C(N)N)nc2ccccc12,i,115,i,i,i,i
O=C(c1cccc(C(=O)N2CCN(c3ccccc3)CC2)c1)N1CCN(c2ccccc2)CC1,i,106,i,-7*,i,i
